For the assay, the target named is Potassium channel subfamily K member 9 (Homo sapiens) (UniProt Q9NPC2). The experiment in a line: KCNK9 potassium channel inhibitors, SAR follow-up, HEK293 cells, thallium flux, round II (AID 540322). Conditions: HEK293-KCNK9, FluxOR thallium flux fluorescence. Put shortly:
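Material: HEK293 cells stably expressing the KCNK9 potassium channel; also added: K2SO4 plus Tl2SO4 stimulus (5x stock); compound dosing: multi-concentration series; timing: 90 min dye loading, 20 min compound pre-incubation, room temperature; measured by: FluxOR thallium-sensitive dye fluorescence, 110 s kinetic read post-stimulus; evaluation: IC50 from normalized fluorescence change; repeats: replicates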

In PubChem BioAssay AID540322 (Johns Hopkins Ion Channel Center, 2011) one finds IC50 data, which are given here for 65 compounds.

Potassium channel subfamily K member 9 (Homo sapiens), sequence (Q9NPC2 whole entry, looked up): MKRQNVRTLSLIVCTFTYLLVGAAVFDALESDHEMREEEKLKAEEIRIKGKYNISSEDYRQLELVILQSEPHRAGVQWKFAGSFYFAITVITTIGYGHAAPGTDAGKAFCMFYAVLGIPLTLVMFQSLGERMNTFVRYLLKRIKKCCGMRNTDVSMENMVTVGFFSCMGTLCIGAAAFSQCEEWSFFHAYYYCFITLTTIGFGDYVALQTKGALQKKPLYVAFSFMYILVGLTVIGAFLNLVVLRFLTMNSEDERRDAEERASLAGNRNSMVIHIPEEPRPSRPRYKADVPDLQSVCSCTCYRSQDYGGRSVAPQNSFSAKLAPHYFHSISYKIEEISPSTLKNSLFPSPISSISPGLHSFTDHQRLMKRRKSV

Broadly, the IC50 is the midpoint of a concentration-inhibition curve. Turning to `CCOc1ccccc1NC(=O)c1cccc(NC(=O)c2ccccc2C(F)(F)F)c1`, the concentration for half-maximal inhibition (IC50) is 320 nM.
With `Cc1cccc(C(=O)Nc2cccc(NC(=O)c3cccc(Cl)c3)c2)c1` the figure was 13400 nM; with `Cc1cccc(C(=O)Nc2cccc(NC(=O)C3CCCCC3)c2)c1`, 11900 nM.
`Cc1cccc(C(=O)Nc2cccc(NC(=O)c3ccccc3OCC(C)C)c2)c1`: the IC50 was 3390 nM.
The value for `COc1ccccc1C(=O)Nc1cccc(NC(=O)c2cccc(C)c2)c1` was 2720 nM.
The value for `COc1ccccc1C(=O)Nc1cccc(NC(=O)c2ccccc2C)c1` was 3490 nM; that for `CCOc1ccccc1NC(=O)c1cccc(NC(=O)c2cccc(OC)c2)c1` was 2330 nM; that for `CCOc1ccccc1NC(=O)c1cccc(NC(=O)c2ccccc2OC(F)(F)F)c1` was 800 nM.
In the case of `CC(C1CC2CCC1C2)n1c(C2CCOC2)n[nH]c1=S` (stereo not given), the IC50 was 10300 nM.
The value for `Cc1cccc(C(=O)Nc2cccc(NC(=O)c3ccccc3Cl)c2)c1` was 19800 nM; that for `CCOc1ccccc1NC(=O)c1cccc(NC(=O)CC2CCCC2)c1` was 4170 nM.
The value for `CCOc1ccccc1NC(=O)c1cccc(NC(=O)c2cccc(Cl)c2)c1` was 1840 nM; that for `CCOc1ccccc1C(=O)Nc1cccc(NC(=O)C2CCCC2)c1` was 1110 nM.
As to `COc1ccccc1NC(=O)c1cccc(NC(=O)c2ccccc2C(F)(F)F)c1`, the IC50 is 1320 nM.
With `Cc1cccc(C(=O)Nc2cccc(NC(=O)c3ccccc3)c2)c1` the figure was 1820 nM; with `CCOc1ccccc1NC(=O)c1cccc(NC(=O)c2ccccc2Cl)c1`, 2630 nM.
Turning to `COc1ccccc1-c1n[nH]c(=S)n1C(C)C1CC2CCC1C2` (stereo not given), the IC50 is 840 nM.
In the case of `Cc1ccccc1-c1n[nH]c(=S)n1C(C)C1CC2CCC1C2` (stereo not given), the IC50 is 720 nM.
The value for `COc1ccccc1C(=O)Nc1cccc(NC(=O)c2ccccc2)c1` was 1740 nM.
The value for `COc1ccccc1C(=O)Nc1cccc(NC(=O)c2ccccc2OC)c1` was 3620 nM.
On to `CCOc1ccccc1NC(=O)c1cccc(NC(=O)c2ccc(C)cc2)c1`, for which the 50% inhibitory concentration (IC50) is 14700 nM.
Turning to `O=C(Nc1cccc(NC(=O)C2CCCCC2)c1)c1ccccc1`, the IC50 is 8000 nM.
The value for `COc1ccccc1NC(=O)c1cccc(NC(=O)CC2CCCC2)c1` was 2630 nM; that for `CC(C1CC2CCC1C2)n1c(-c2cccc(Cl)c2)n[nH]c1=S` (stereo not given) was 440 nM.
The value for `Cc1cccc(C(=O)Nc2cccc(NC(=O)c3cccc(C)c3)c2)c1` was 990 nM; that for `CCOc1ccccc1C(=O)Nc1cccc(NC(=O)c2cccc(C)c2)c1` was 570 nM; that for `COc1cccc(C(=O)Nc2cccc(NC(=O)c3ccccc3)c2)c1` was 25900 nM.
Take `COc1ccccc1NC(=O)c1cccc(NC(=O)c2ccccc2)c1`: the concentration for half-maximal inhibition (IC50) is 1410 nM.
For the compound `COc1cccc(OC)c1C(=O)Nc1cccc(NC(=O)c2cccc(C)c2)c1`, the IC50 is 19200 nM.
The value for `COc1ccccc1NC(=O)c1cccc(NC(=O)c2ccccc2OC)c1` was 3020 nM; that for `CCOc1cccc(NC(=O)c2cccc(NC(=O)C3CCCC3)c2)c1` was 4070 nM; that for `Cc1cccc(C(=O)Nc2cccc(NC(=O)c3ccccc3C(C)C)c2)c1` was 2390 nM.
Consider `COc1ccccc1C(=O)Nc1cccc(NC(=O)c2ccccc2C(C)C)c1`, for which the IC50 was 740 nM.
The value for `CCOc1ccccc1C(=O)Nc1cccc(NC(=O)c2ccccc2OC)c1` was 1980 nM.
Take `CCOc1ccccc1NC(=O)c1cccc(NC(=O)c2cccc(C)c2)c1`: the IC50 is 290 nM.
`CCOc1ccccc1C(=O)Nc1cccc(NC(=O)c2ccccc2C(F)(F)F)c1`: the IC50 is 1040 nM.
For the compound `O=C(Nc1cccc(NC(=O)c2ccccn2)c1)c1ccccc1`, the IC50 is 5370 nM.
With `CCOc1ccccc1NC(=O)c1cccc(NC(=O)c2ccccc2OC)c1` the figure was 1180 nM; with `CC(C1CC2CCC1C2)n1c(-c2ccccc2)n[nH]c1=S` (stereo not given), 520 nM.
On to `CCOc1ccccc1NC(=O)c1cccc(NC(=O)c2cccc(C(F)(F)F)c2)c1`, for which the IC50 is 1380 nM.
With `Cc1ccccc1C(=O)Nc1cccc(NC(=O)c2ccccc2)c1` the figure was 6480 nM.
The value for `CCOc1ccccc1NC(=O)c1cccc(NC(=O)C2CC2)c1` was 10200 nM.
For the compound `CC(C1CC2CCC1C2)n1c(-c2ccccc2Cl)n[nH]c1=S` (stereo not given), the IC50 was 470 nM.
In the case of `Cc1cccc(C(=O)Nc2cccc(NC(=O)c3ccccc3C(F)(F)F)c2)c1`, the IC50 is 12900 nM.
The value for `CC(C1CC2CCC1C2)n1c(-c2ccsc2)n[nH]c1=S` (stereo not given) was 1000 nM.
As for `CCOc1ccccc1NC(=O)c1cccc(NC(=O)C(C)(C)C)c1`, the half-inhibitory concentration (IC50) was 30600 nM.
Turning to `COc1ccccc1NC(=O)c1cccc(NC(=O)C2CCCCC2)c1`, the half-inhibitory concentration (IC50) is 2160 nM.
Turning to `Cc1cccc(C(=O)Nc2cccc(NC(=O)c3cccs3)c2)c1`, the IC50 is 6850 nM.
With `O=C(Nc1ccccc1Cl)c1cccc(NC(=O)C2CCCC2)c1` the figure was 5780 nM; with `COc1cccc(C(=O)Nc2cccc(NC(=O)c3cccc(C)c3)c2)c1`, 29300 nM; with `CCOc1ccccc1NC(=O)c1cccc(NC(=O)C2CCCC2)c1`, 1840 nM.
With `COc1ccc(-c2n[nH]c(=S)n2C(C)C2CC3CCC2C3)cc1` (stereo not given) the figure was 1730 nM; with `Cc1cccc(C(=O)Nc2cccc(NC(=O)c3ccccc3C)c2)c1`, 940 nM; with `COc1ccccc1C(=O)Nc1cccc(NC(=O)c2ccccc2OC(F)(F)F)c1`, 1170 nM.
For `CC(C1CC2CCC1C2)n1c(-c2ccoc2)n[nH]c1=S` (stereo not given), the IC50 is 4250 nM.
With `CCOc1ccccc1NC(=O)c1cccc(NC(=O)c2ccccc2C)c1` the figure was 4290 nM.
The value for `COc1cccc(-c2n[nH]c(=S)n2C(C)C2CC3CCC2C3)c1` (stereo not given) was 210 nM; that for `CCOc1ccccc1NC(=O)c1cccc(NC(=O)c2ccccc2)c1` was 1430 nM.
The value for `Cc1cccc(C(=O)Nc2cccc(NC(=O)c3ccccc3OC(F)(F)F)c2)c1` was 1050 nM.
For `CCOc1ccccc1NC(=O)c1cccc(NC(=O)C2CCCCC2)c1`, the IC50 was 1300 nM.
The value for `Cc1cccc(C(=O)Nc2cccc(NC(=O)c3ccco3)c2)c1` was 1670 nM.
With `O=C(Nc1cccc(NC(=O)c2ccccc2C(F)(F)F)c1)c1ccccc1` the figure was 7210 nM.
The value for `COc1ccccc1NC(=O)c1cccc(NC(=O)C2CCCC2)c1` was 1550 nM.
For the compound `CC(C1CC2CCC1C2)n1c(-c2ccco2)n[nH]c1=S` (stereo not given), the half-inhibitory concentration (IC50) is 320 nM.
With `CCOc1ccccc1NC(=O)c1cccc(NC(=O)CC2CCCCC2)c1` the figure was 1920 nM.
